From ChEMBL document CHEMBL1131210, “5-(5,6-Dichloro-2-indolyl)-2-methoxy-2,4-pentadienamides: novel and selective inhibitors of the vacuolar H+-ATPase of osteoclasts with bone antiresorptive activity” (J Med Chem, 1998)
pIC50: −log10 of the molar value.

Columns and labels:
[1] = In vitro inhibition of bone resorption by isolated Human osteoclastoma cells (ELISA); type: functional
Summary of the method: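 Collagenase-dispersed osteoclastoma cells, negatively selected with HLA-I Dynabeads, were settled on bone slices at 4000 cells/well. Compound was added at several concentrations, with 8 slices per concentration. After 48 h in D-MEM, type I collagen fragments released into the supernatant were quantified by ELISA.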

[2] = biological target: T1, V-type proton ATPase 116 kDa subunit a 1 (Gallus gallus, UniProt Q9I8D0); assay: (§1) Compound was tested for inhibition of V-ATPase from Chicken osteoclasts (cOc)
Summary of the method: (§2)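 Bafilomycin-sensitive ATPase activity in sucrose-gradient-purified membrane vesicles from medullary bone of calcium-starved egg-laying hens, 20–40 μg protein/mL. Medium: 0.2 M sucrose, 50 mM KCl, 10 mM Hepes-Tris pH 8, 1 mM CDTA, 1 mM ATP, 0.1 mM molybdate, 5 μM valinomycin, 5 μM nigericin. Started with 5 mM MgSO4; 30 min, 37 °C; phosphate release by malachite green.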

[3] = In vitro inhibition of bone resorption by isolated Human osteoclastoma cells by the number of excavations (pits/bone slice); type: functional
Summary of the method: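 Human giant-cell-tumour osteoclasts were HLA-I bead-depleted and seeded on bone slices (4000 cells/well), 8 slices per concentration, then cultured 48 h in D-MEM. Slices were glutaraldehyde-fixed and TRAP-stained, and cells were bleached off. Slices were gold-coated and resorption pits counted by light microscopy, expressed as pits/bone slice.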

[4] = biological target: T1, V-type proton ATPase 116 kDa subunit a 1; assay: Compound was tested for inhibition of V-ATPase from Chicken adrenal glands(cAG); type: tissue-based, Adrenal gland
Summary of the method: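 Bafilomycin-sensitive ATPase in purified microsomal membranes from whole chicken adrenal glands (two-step 35%/50% sucrose gradient), 20–40 μg protein/mL. Medium: 0.2 M sucrose, 50 mM KCl, 10 mM Hepes-Tris pH 7.4, 1 mM CDTA, 1 mM ATP, 0.1 mM molybdate, 5 μM valinomycin, 5 μM nigericin. Started with 5 mM MgSO4, 30 min at 37 °C, phosphate read by malachite green.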

[5] = biological target: V-type proton ATPase subunit B, kidney isoform (Homo sapiens, UniProt P15313); assay: Compound was tested for inhibition of V-ATPase from human kidney cortex(hK)
Summary of the method: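 Brush border membranes from frozen human kidney cortex, about 70 μg protein/mL. Bafilomycin-sensitive ATPase in 0.2 M sucrose, 50 mM KCl, 10 mM Hepes-Tris pH 7.4, 1 mM CDTA, 1 mM ATP, 0.1 mM molybdate, 5 μM valinomycin, 5 μM nigericin. Started with 5 mM MgSO4, 30 min at 37 °C, Pi measured colorimetrically (malachite green).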

[6] = biological target: T1, V-type proton ATPase 116 kDa subunit a 1; assay: as §1; type: functional; summary of the method: as §2

Sequence of V-type proton ATPase subunit B, kidney isoform (P15313 whole entry, canonical isoform): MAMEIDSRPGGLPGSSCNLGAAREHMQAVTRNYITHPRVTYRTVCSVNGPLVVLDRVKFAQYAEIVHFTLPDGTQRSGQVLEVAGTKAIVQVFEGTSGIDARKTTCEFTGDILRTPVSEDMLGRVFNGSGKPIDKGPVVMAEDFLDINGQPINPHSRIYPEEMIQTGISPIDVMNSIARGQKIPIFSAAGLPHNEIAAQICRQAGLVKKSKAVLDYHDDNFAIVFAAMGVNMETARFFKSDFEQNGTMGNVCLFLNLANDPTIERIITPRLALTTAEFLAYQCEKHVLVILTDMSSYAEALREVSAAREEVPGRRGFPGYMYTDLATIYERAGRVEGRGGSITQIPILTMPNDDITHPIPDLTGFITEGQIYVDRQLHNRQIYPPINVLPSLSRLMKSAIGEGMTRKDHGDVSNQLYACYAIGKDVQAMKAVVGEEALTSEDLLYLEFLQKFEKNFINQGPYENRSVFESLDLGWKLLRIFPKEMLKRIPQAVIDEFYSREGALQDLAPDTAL
T1 sequence (Q9I8D0 whole entry): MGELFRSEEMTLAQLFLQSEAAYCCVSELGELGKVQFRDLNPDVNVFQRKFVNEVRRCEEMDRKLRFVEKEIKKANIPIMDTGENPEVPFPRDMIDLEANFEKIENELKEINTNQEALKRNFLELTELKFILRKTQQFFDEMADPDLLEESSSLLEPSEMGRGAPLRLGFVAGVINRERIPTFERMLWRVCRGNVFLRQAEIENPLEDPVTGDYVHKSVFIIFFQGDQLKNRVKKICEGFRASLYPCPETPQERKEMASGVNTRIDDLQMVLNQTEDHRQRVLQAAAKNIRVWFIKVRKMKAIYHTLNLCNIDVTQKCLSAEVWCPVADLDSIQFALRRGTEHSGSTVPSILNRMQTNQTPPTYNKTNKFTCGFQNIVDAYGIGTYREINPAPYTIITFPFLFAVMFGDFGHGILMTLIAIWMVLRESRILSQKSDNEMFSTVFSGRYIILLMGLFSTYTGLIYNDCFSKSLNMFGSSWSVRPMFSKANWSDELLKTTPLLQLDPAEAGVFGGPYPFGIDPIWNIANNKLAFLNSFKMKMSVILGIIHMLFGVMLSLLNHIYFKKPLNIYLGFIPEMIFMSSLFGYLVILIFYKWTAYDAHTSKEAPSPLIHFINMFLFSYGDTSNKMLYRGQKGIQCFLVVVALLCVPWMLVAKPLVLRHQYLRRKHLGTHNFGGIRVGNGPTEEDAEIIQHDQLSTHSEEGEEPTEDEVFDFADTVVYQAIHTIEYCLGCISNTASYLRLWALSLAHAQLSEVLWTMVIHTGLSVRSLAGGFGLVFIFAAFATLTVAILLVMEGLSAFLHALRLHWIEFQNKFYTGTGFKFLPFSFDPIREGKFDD

Q: With CO/C(=C\C=C\c1cc2cc(Cl)c(Cl)cc2[nH]1)C(=O)NC1CC(C)(C)NC(C)(C)C1 as the compound, how does the pIC50 [1] read?
A: Its pIC50 is 7.52.

Q: What about the pIC50 [2] of the same compound?
A: The pIC50 was 7.10.

Q: What about the pIC50 [3] of the same compound?
A: Its pIC50 is 7.40.

Q: And the pIC50 [4]?
A: The pIC50 was 6.09.

Q: What about the pIC50 [5] of the same compound?
A: The pIC50 was 6.36.

Q: Which results are given for CO/C(=C\C=C\c1cc2cc(Cl)c(Cl)cc2[nH]1)C(=O)NCCCN1CCN(c2ncccn2)CC1?
A: pIC50 [1]: 8.00; pIC50 [2]: 7.22; pIC50 [3]: 7.52; pIC50 [4]: 6.03; pIC50 [5]: 6.43

Q: With CCN(CC)CCCNC(=O)/C(=C/C=C/c1cc2cc(Cl)c(Cl)cc2[nH]1)OC as the compound, how does the pIC50 [1] read?
A: The pIC50 was 6.85.

Q: What about the pIC50 [2] of the same compound?
A: The pIC50 was 6.74.

Q: What about the pIC50 [3] of the same compound?
A: The pIC50 was 6.74.

Q: And the pIC50 [4]?
A: Its pIC50 is 5.55.

Q: What about the pIC50 [5] of the same compound?
A: The pIC50 was 5.52.

Q: Which results are given for COC(=O)/C(=C\C=C\c1cc2ccccc2[nH]1)OC?
A: pIC50 [6]: 4.52; pIC50 [2]: 4.52

Q: Which results are given for CO/C(=C\C=C\c1cc2cc(Cl)c(Cl)cc2[nH]1)C(=O)NC1C[C@H]2CC[C@@H](C1)N2C (some centres not stated)?
A: pIC50 [1]: 7.52; pIC50 [2]: 7.00; pIC50 [3]: 7.52; pIC50 [4]: 5.60; pIC50 [5]: 5.88
